According to ChEMBL document CHEMBL1154878, “Discovery of benzhydrylpiperazine derivatives as CB1 receptor inverse agonists via privileged structure-based approach” (Eur J Med Chem, 2010):
The source made the active and inactive calls. No cut-off for these calls is given here.

Legend:
Cannabinoid receptor 1 [1] = target: T1, Cannabinoid receptor 1 (Homo sapiens, UniProt P21554); assay: biochemical; type: cell-based, CHO
Cannabinoid receptor 2 = Cannabinoid receptor 2 (Homo sapiens, UniProt P34972); assay: Displacement of [3H]CP-55940 from human recombinant cannabinoid CB2 receptor expressed in CHO cells after 3 hrs by liquid scintillation counting; type: cell-based
Cannabinoid receptor 1 [2] = target: T1, Cannabinoid receptor 1; type: functional, cell-based, CHO
Cannabinoid receptor 1 [3] = target: T1, Cannabinoid receptor 1; assay: Inverse agonist activity at human cannabinoid CB1 receptor expressed in CHO cells assessed as inhibition of forskolin-stimulated cAMP accumulation after 60 mins; type: functional, cell-based
[4] = Plasma half life in Sprague-Dawley rat at 10 mg/kg, po; type: ADME, organism-based; parameters: dose 10 mg/kg, route oral
How it was run: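 Male Sprague–Dawley rats fasted overnight, single oral dose 10 mg/kg. Blood collected at various time points into lithium heparin, plasma stored at -20 °C, extracted by protein precipitation and quantified by LC/MS/MS; n = 5 rats/group.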

Rattus norvegicus [5] = assay: Antiobesity activity in diet-induced obese Sprague-Dawley rat assessed as reduction in food intake at 10 mg/kg, po after 3 hrs; type: functional; parameters: scale not given: the % may be the effect or the level left
How it was run: (§1)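 Male DIO Sprague-Dawley rats (HFD from weaning), randomized n = 14/group, individually caged. Single oral dose 10 mg/kg in 0.5% carboxymethyl cellulose (2 mL/kg) 1 h before dark onset. Preweighed pelleted food reweighed at 3 h and overnight (18 h) postdose for cumulative intake vs vehicle.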

Rattus norvegicus [6] = assay: Antiobesity activity in diet-induced obese Sprague-Dawley rat assessed as reduction in food intake at 10 mg/kg, po after 18 hrs; type: functional; parameters: scale not given: the % may be the effect or the level left
How it was run: as §1

Rattus norvegicus [7] = assay: Antiobesity activity in diet-induced obese Sprague-Dawley rat assessed as reduction in final body weight gain at 10 mg/kg, po SID after 12 days; type: functional, organism-based; parameters: dose 10 mg/kg
How it was run: (§2)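 Male DIO rats (HFD from weaning, 60% kcal fat; used at 12-16 weeks, conditioned to water gavage 5 days), individually caged, n = 11-12/group. Oral gavage 10 mg/kg daily for 12 days, 1 h before dark cycle, in 0.5% carboxymethyl cellulose/water (2 mL/kg) vs vehicle. Food intake and body weight recorded daily; Student's t-test.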

Rattus norvegicus [8] = assay: Antiobesity activity in diet-induced obese Sprague-Dawley rat assessed as body weight progression at 10 mg/kg, po SID up to 12 days; type: functional, organism-based; parameters: dose 10 mg/kg
How it was run: as §2

Chain of Cannabinoid receptor 2 (P34972 whole entry): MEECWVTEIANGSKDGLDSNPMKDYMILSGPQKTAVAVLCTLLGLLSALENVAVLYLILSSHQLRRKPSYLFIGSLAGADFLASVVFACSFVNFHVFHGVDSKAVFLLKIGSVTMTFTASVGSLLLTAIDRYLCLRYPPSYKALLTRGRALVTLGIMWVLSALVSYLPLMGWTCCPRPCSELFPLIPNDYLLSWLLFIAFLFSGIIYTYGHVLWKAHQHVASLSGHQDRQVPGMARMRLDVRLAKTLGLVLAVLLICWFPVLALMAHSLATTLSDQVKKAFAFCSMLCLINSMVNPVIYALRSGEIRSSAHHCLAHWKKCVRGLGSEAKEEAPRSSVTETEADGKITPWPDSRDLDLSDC
T1 sequence (P21554 whole entry): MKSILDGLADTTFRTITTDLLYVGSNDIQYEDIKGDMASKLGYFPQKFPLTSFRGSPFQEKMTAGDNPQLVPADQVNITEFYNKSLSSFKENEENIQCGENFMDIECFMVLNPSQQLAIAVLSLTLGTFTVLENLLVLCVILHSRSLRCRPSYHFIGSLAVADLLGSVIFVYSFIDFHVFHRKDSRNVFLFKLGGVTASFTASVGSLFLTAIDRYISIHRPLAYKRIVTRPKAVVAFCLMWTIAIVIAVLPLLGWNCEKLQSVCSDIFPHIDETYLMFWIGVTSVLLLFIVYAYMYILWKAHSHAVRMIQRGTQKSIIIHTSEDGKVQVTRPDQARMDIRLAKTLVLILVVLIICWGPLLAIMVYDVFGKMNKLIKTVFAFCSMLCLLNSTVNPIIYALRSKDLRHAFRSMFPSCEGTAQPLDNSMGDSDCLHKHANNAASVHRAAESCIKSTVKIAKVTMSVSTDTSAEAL

| Ki (Cannabinoid receptor 1 [1]) [nM] | Ki (Cannabinoid receptor 2) [nM] | IC50 (Cannabinoid receptor 1 [2]) [nM] | SMILES | also measured |
| --- | --- | --- | --- | --- |
| 732 | 4880 | 403 | O=C(C1CCCC1)N1CCN(C(c2ccccc2)c2ccc(Cl)cc2Cl)CC1 (centres undefined) |  |
| 106 | 1870 |  | S=C(NC1CCCCC1)N1CCN(C(c2ccccc2)c2ccccc2)CC1 |  |
| 56 | 987 | > 10000 | O=C(N1CCCCC1)N1CCN(C(c2ccccc2)c2ccc(Cl)cc2Cl)CC1 (centres undefined) |  |
| 111 | 618 | > 10000 | O=C(N1CCOCC1)N1CCN(C(c2ccccc2)c2ccc(Cl)cc2Cl)CC1 (centres undefined) |  |
| 0.23 | 26 | 19 | O=C(NC1CCCCC1)N1CCN(C(c2ccc(Cl)cc2)c2ccc(Cl)cc2Cl)CC1 (centres undefined) |  |
| 1.8 | 322 | 87 | O=C(NC1CCCCC1)N1CCN(C(c2ccccc2)c2ccc(Br)cc2F)CC1 (centres undefined) |  |
| 1.2 | 1040 | 4.7 | O=C(NN1CCCCC1)N1CCN(C(c2ccccc2)c2ccc(Cl)cc2Cl)CC1 (centres undefined) |  |
| 52 | 2410 |  | O=C(NC1CCCCC1)N1CCN(C(c2ccccc2)c2ccccc2)CC1 |  |
| 2.5 | 159 | 8.1 | O=C(NC1CCCCC1)N1CCN(C(c2ccc(F)cc2)c2ccc(Cl)cc2Cl)CC1 (centres undefined) |  |
| 164 | 3050 |  | O=C(C1CCCCC1)N1CCN(C(c2ccccc2)c2ccccc2)CC1 |  |
| 3.1 | 526 | 124 | O=C(NC1CCCCC1)N1CCN(C(c2ccccc2)c2ccc(Cl)cc2F)CC1 (centres undefined) |  |
| 0.15 | 329 | 2.7 | Cc1ccc(C(c2ccc(Cl)cc2Cl)N2CCN(C(=O)NC3CCCCC3)CC2)cc1 (centres undefined) | EC50 (Cannabinoid receptor 1 [3]): 0.87 nM; half-life [4]: 2.4 h; Activity (Rattus norvegicus [5]): 39%; Activity (Rattus norvegicus [6]): 22%; Activity (Rattus norvegicus [7]): Active; Activity (Rattus norvegicus [8]): Active |
| 1.6 | 432 | 9.2 | O=C(NC1CCCCC1)N1CCN(C(c2ccccc2)c2ccc(Cl)cc2Cl)CC1 (centres undefined) |  |
| 239 | 2830 |  | CCCCNC(=O)N1CCN(C(c2ccccc2)c2ccccc2)CC1 |  |
| 60 | 356 | 462 | O=C(NC1CCCCC1)N1CCN(C(c2ccccc2)c2ccc(Cl)c(Cl)c2)CC1 (centres undefined) |  |
| 5.9 | 25 | 288 | O=C(N1CCN(C(c2ccccc2)c2ccc(Cl)cc2Cl)CC1)C12CC3CC(CC(C3)C1)C2 (centres undefined) |  |
| 3 | 317 | 15 | Cc1ccc(C(c2ccc(Cl)cc2Cl)N2CCN(C(=O)NN3CCCCC3)CC2)cc1 (centres undefined) |  |
| 1.1 | 52 | 34 | O=C(NC1CCCCC1)N1CCN(C(c2ccc(Oc3ccccc3)cc2)c2ccc(Cl)cc2Cl)CC1 (centres undefined) |  |
| 5.8 | 2930 | 9.3 | O=C(C1CCCCC1)N1CCN(C(c2ccccc2)c2ccc(Cl)cc2Cl)CC1 (centres undefined) |  |
|  | 918 |  | CCCCNC(=O)N1CCN(C(c2ccccc2)c2ccc(Cl)cc2Cl)CC1 (centres undefined) |  |
| 2.6 | 290 | 82 | COc1ccc(C(c2ccc(Cl)cc2Cl)N2CCN(C(=O)NC3CCCCC3)CC2)cc1 (centres undefined) |  |
| 291 | 2120 | > 10000 | O=C(C1CCC1)N1CCN(C(c2ccccc2)c2ccc(Cl)cc2Cl)CC1 (centres undefined) |  |
| 2.2 | 831 | 55 | O=C(NC1CCCCC1)N1CCN(C(c2ccccc2)c2c(Cl)cccc2Cl)CC1 (centres undefined) |  |
| 1.2 | 274 | 57 | O=C(NC1CCCCC1)N1CCN(C(c2ccc(C(F)(F)F)cc2)c2ccc(Cl)cc2Cl)CC1 (centres undefined) |  |
| 5.9 | 899 | 43 | O=C(NC1CCCCC1)N1CCN(C(c2ccccc2)c2cc(Cl)ccc2Cl)CC1 (centres undefined) |  |
| 0.2 | 673 | 18 | S=C(NC1CCCCC1)N1CCN(C(c2ccccc2)c2ccc(Cl)cc2Cl)CC1 (centres undefined) |  |
| 2.3 | 407 | 161 | O=C(NC1CCCCC1)N1CCN(C(c2cccc(Cl)c2)c2ccc(Cl)cc2Cl)CC1 (centres undefined) |  |
| 8.1 | 1300 | 68 | O=C(NC1CCCCC1)N1CCN(C(c2ccccc2)c2ccc(F)cc2Cl)CC1 (centres undefined) |  |
